Reference: ChEMBL document CHEMBL1148377, “Identification of novel binding interactions in the development of potent, selective 2-naphthamidine inhibitors of urokinase. Synthesis, structural analysis, and SAR of N-phenyl amide 6-substitution” (J Med Chem, 2004)

How the values were obtained:
[1] = biological target: Urokinase-type plasminogen activator (Homo sapiens, UniProt P00749)
[2] = biological target: Tissue-type plasminogen activator (Homo sapiens, UniProt P00750); assay: Binding affinity towards human Tissue type plasminogen activator.
Chain of Tissue-type plasminogen activator (P00750 whole entry): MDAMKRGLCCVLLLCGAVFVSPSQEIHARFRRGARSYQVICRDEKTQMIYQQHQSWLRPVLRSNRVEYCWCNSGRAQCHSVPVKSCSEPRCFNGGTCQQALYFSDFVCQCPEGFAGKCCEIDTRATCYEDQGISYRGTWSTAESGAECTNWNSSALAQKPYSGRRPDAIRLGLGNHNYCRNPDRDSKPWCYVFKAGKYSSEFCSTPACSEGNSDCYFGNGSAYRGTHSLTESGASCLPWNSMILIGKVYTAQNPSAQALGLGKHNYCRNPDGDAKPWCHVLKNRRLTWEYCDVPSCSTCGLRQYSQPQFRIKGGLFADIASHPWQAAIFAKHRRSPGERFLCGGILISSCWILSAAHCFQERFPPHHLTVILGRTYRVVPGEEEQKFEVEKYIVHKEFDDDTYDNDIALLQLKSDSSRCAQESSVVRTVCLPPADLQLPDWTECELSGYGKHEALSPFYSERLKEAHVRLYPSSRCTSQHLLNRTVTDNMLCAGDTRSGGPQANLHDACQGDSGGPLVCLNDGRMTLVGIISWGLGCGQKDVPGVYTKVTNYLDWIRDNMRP
Method in brief: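 Human tPA (1 μg/mL) was run against S-2288 (H-D-Ile-Pro-Arg-pNA) at 1350 μM in Tris 50 mM/NaCl 0.15 M/0.5% Pluronic F-68 buffer at pH 7.4. Test agents in DMSO spanned 0.01–250 μM. Substrate addition began the reaction, and p-nitroaniline formation at 405 nm was followed for 15 min. Ki derived from percent inhibition and previously determined Km.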

Prothrombin = Prothrombin (Homo sapiens, UniProt P00734); assay: Binding affinity against human alpha thrombin.
Plasminogen = Plasminogen (Homo sapiens, UniProt P00747); assay: Binding affinity towards human plasmin.
Chain of Plasminogen (P00747 97-580 limits assumed): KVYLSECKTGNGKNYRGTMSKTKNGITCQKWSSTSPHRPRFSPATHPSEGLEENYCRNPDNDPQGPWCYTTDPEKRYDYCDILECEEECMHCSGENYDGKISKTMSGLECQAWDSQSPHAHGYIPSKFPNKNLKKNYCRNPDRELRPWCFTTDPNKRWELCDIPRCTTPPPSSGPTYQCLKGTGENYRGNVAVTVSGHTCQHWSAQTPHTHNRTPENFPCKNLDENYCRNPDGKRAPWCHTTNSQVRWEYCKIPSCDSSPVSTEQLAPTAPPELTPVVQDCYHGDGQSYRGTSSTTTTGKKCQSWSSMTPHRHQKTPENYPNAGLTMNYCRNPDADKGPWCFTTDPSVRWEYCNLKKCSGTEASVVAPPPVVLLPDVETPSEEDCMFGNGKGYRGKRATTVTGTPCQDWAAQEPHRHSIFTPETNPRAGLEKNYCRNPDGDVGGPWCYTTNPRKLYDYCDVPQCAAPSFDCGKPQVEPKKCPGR
Chain of Plasminogen (P00747 581-810 limits assumed): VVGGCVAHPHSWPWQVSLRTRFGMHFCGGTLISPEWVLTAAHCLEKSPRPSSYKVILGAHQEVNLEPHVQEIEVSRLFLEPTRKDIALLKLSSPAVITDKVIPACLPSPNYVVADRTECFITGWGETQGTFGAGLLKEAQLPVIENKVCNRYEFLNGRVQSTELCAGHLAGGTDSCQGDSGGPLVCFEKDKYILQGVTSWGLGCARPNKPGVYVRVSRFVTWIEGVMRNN
Method in brief: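 Uses human plasmin at 18 nM with S-2251 (H-D-Val-Leu-Lys-pNA) at 360 μM. The buffer was 50 mM Tris/0.15 M NaCl + 0.5% Pluronic F-68, pH 7.4, and compounds were added in DMSO at 0.01–250 μM. After substrate start, absorbance at 405 nm was tracked for 15 min. Percent inhibition came from rates, and Ki from percent inhibition with established Km values.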

Plasma kallikrein = Plasma kallikrein (Homo sapiens, UniProt P03952); assay: Binding affinity against human plasma kallikrein.; assay type: cell-free
Chain of Plasma kallikrein (P03952 20-390 limits assumed): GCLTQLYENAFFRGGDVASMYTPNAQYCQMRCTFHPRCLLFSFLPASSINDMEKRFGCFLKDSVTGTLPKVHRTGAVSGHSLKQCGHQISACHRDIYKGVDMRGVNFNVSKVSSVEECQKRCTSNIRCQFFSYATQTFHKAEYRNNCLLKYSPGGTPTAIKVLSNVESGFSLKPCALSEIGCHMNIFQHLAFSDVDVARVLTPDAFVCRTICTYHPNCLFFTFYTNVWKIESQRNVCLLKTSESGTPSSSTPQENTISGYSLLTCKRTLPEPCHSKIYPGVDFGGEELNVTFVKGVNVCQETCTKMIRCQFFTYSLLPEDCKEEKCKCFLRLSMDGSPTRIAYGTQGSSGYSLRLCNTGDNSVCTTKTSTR
Chain of Plasma kallikrein (P03952 391-638 limits assumed): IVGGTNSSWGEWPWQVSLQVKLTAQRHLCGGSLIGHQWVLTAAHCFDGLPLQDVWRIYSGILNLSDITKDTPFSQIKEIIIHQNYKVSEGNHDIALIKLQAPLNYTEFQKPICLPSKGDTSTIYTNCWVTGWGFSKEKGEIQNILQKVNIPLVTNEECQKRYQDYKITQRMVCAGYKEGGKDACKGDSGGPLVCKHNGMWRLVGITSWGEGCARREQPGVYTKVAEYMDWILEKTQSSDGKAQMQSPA
Method in brief: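 Enzyme: human plasma kallikrein at 100 ng/mL. Substrate: S-2302 (H-D-Pro-Phe-Arg-pNA) at 330 μM. Conditions were pH 7.4, 50 mM Tris/0.15 M NaCl/0.5% Pluronic F-68, with compounds from DMSO at 0.01–250 μM. Substrate addition started each reaction, followed by pNA release at 405 nm over 15 min. Ki was calculated from rate-based percent inhibition using previously established Km.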

| Structure (SMILES) | Ki [1] | Ki [2] | Ki (Prothrombin) | Ki (Plasminogen) | Ki (Plasma kallikrein) |
| --- | --- | --- | --- | --- | --- |
| CCC(CC)Oc1cccc(NC(=O)c2ccc3cc(C(=N)N)ccc3c2)c1 | 104 nM |  |  |  |  |
| N=C(N)c1ccc2cc(C(=O)Nc3cccc(CC4CCCC4)c3)ccc2c1 | 167 nM |  |  |  |  |
| N=C(N)c1ccc2cc(C(=O)Nc3ccc(C(N)=O)cc3)ccc2c1 | 326 nM | > 100000 nM | 2350 nM | 1970 nM | 2430 nM |
| CC(C)Oc1cccc(NC(=O)c2ccc3cc(C(=N)N)ccc3c2)c1 |  | 2370 nM | 3490 nM | 554 nM | 1370 nM |
| N=C(N)c1ccc2cc(C(=O)Nc3cccc(Oc4ccccc4)c3)ccc2c1 | 517 nM |  |  |  |  |
| CC(C)C1=NCCc2ccc(NC(=O)c3ccc4cc(C(=N)N)ccc4c3)cc21 |  | 1840 nM | 4990 nM | 768 nM | 436 nM |
| CC(C)Oc1cc(NC(=O)c2ccc3cc(C(=N)N)ccc3c2)cc(OC(C)C)c1 | 28 nM | 790 nM | 21700 nM | 1060 nM | 4300 nM |
| CC(C)CC1=NCCc2ccc(NC(=O)c3ccc4cc(C(=N)N)ccc4c3)cc21 | 161 nM |  |  |  |  |
| N=C(N)c1ccc2ccccc2c1 | 5910 nM | > 100000 nM |  | 51300 nM | 22500 nM |
| CC(C)Oc1cc(NC(=O)c2ccc3cc(C(=N)N)ccc3c2)cc(OC2CCCC2)c1 | 22 nM | 844 nM | 21600 nM | 966 nM | 3330 nM |
| CCOc1cccc(NC(=O)c2ccc3cc(C(=N)N)ccc3c2)c1 | 82 nM |  |  |  |  |
| [H]/N=C(\N)c1ccc2cc(C(=O)Nc3ccc(CN)cc3)ccc2c1 |  | 58400 nM | > 100000 nM | 16000 nM | 7170 nM |
| N=C(N)c1ccc2cc(C(=O)Nc3ccc4c(c3)CCNC4)ccc2c1 |  | 2320 nM | 6920 nM | 1030 nM | 112 nM |
| N=C(N)c1ccc2cc(C(=O)Nc3ccc4c(c3)C(C3CCCC3)NCC4)ccc2c1 (stereo not drawn) | 26.5 nM | 3950 nM | 10200 nM | 833 nM | 400 nM |
| CC(C)CC1NCCc2ccc(NC(=O)c3ccc4cc(C(=N)N)ccc4c3)cc21 (stereo not drawn) | 123 nM | > 50000 nM | 7310 nM | 1190 nM | 1350 nM |
| CC(C)C1NCCc2ccc(NC(=O)c3ccc4cc(C(=N)N)ccc4c3)cc21 (stereo not drawn) |  | 1120 nM | 5720 nM | 631 nM | 230 nM |
| N=C(N)c1ccc2cc(C(=O)Nc3ccc4c(c3)C(C3CCCC3)=NCC4)ccc2c1 | 35.5 nM | 3130 nM | 5310 nM | 765 nM | 849 nM |
| CNC(=O)c1ccc2cc(C(=N)N)ccc2c1 | 8700 nM |  |  |  |  |
| CN(C(=O)c1ccc2cc(C(=N)N)ccc2c1)c1ccccc1 | 15500 nM |  |  |  |  |
| N=C(N)c1ccc2cc(C(=O)Nc3ccccc3)ccc2c1 |  | 31800 nM | 5640 nM | 1950 nM | 2500 nM |
| N=C(N)c1ccc2cc(C(=O)Nc3cccc(OC4CCCC4)c3)ccc2c1 |  | 3390 nM | 5580 nM | 498 nM | 2720 nM |
| CCC1CNCc2ccc(NC(=O)c3ccc4cc(C(=N)N)ccc4c3)cc21 (stereo not drawn) |  | 1650 nM | 6440 nM | 1120 nM | 145 nM |
| CCc1ccc(NC(=O)c2ccc3cc(C(=N)N)ccc3c2)cc1 | 736 nM | 83900 nM | 43700 nM | 3870 nM | 18100 nM |
| N#Cc1ccc2cc(NC(=O)c3ccccc3)ccc2c1 |  | > 100000 nM | 17600 nM | 5560 nM | 8000 nM |
| COc1cccc(NC(=O)c2ccc3cc(C(=N)N)ccc3c2)c1 | 233 nM |  |  |  |  |
| N=C(N)c1ccc2cc(C(=O)Nc3ccc(CO)cc3)ccc2c1 |  | 8350 nM | 35100 nM | 3820 nM | 2570 nM |
| COc1cc(NC(=O)c2ccc3cc(C(=N)N)ccc3c2)cc(OC)c1 | 139 nM |  |  |  |  |
